Data: ChEMBL document CHEMBL1221214, “Cytosporone B is an agonist for nuclear orphan receptor Nur77” (Nat Chem Biol, 2008)
Active and inactive are the calls of the source. The rule behind the calls is not given here.

Legend:
[1] = target: T1, Nuclear receptor subfamily 4immunitygroup A member 1 (Homo sapiens, UniProt P22736); assay: Agonist activity at nuclear orphan receptor Nur77 in human BGC823 cells bearing beta-galactosidase expression vector assessed as transcriptional activation of NurRE reporter gene after 12 hrs by luciferase assay; format: functional, cell-based; settings: BGC-823
[2] = target: Nuclear receptor subfamily 4 group A member 1 (Mus musculus) (UniProt P12813); assay: Agonist activity at Nur77 in Nr4a1 deficient mouse C57BL/6 assessed as fructose-1,6-bisphosphatase mRNA at 50 mg/kg, ip by real-time PCR analysis; format: functional, organism-based; design: dose 50 mg/kg
[3] = target: T1, Nuclear receptor subfamily 4immunitygroup A member 1; assay: Agonist activity at nuclear orphan receptor Nur77 expressed in human BGC823 cells co-transfected with pLuc-2900 containing Nr4a1 promoter assessed as transcriptional activity; format: functional, cell-based; settings: BGC-823
[4] = target: Nuclear receptor subfamily 4 group A member 1 (Mus musculus) (UniProt P12813); assay: Agonist activity at Nur77 in wild-type mouse assessed as transcriptional activation of luciferase reporter gene relative to control; format: functional
Procedure, shortened: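 Nur77, NurRE-luciferase reporter and β-galactosidase combined with in vivo transfection reagent and injected into tail vein of wild-type or Nr4a1-/- C57BL/6 mice (n = 5/group); 5 h later DMSO (50 μl) or Csn-B 50 mg kg-1 ip; liver lysate luciferase read 24 h post-injection; means ± s.e.m.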

T1 sequence (P22736 whole entry): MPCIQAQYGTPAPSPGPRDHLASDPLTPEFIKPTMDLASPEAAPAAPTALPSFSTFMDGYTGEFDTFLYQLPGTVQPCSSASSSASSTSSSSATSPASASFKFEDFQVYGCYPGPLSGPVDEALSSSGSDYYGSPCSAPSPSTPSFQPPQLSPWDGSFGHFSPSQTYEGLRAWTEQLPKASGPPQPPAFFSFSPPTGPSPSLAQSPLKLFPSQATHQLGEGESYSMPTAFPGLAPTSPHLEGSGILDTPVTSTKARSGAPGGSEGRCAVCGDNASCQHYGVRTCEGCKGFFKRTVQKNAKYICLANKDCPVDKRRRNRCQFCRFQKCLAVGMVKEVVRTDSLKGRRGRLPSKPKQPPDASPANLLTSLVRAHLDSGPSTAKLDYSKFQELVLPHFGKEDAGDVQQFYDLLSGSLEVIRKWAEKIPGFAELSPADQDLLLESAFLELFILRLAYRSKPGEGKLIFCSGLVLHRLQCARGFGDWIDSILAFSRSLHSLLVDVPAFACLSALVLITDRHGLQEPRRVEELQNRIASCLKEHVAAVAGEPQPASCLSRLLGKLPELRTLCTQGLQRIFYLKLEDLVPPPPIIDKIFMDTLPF
Sequence of Nuclear receptor subfamily 4 group A member 1 (Mus musculus) (P12813 whole entry): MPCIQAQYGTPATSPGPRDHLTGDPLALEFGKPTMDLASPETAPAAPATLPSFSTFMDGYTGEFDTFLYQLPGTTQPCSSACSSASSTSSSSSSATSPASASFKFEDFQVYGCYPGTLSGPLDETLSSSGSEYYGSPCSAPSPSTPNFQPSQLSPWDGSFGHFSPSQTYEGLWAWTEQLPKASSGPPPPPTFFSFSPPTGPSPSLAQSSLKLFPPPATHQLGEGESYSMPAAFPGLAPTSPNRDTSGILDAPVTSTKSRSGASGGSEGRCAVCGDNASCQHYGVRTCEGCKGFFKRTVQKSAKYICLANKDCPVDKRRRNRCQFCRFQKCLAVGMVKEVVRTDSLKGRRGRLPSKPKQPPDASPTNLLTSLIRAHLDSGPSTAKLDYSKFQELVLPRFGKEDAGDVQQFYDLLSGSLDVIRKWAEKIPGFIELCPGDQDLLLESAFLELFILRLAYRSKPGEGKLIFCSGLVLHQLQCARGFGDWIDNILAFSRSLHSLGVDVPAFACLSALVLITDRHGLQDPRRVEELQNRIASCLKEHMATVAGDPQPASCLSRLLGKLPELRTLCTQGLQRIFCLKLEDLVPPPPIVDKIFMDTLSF

CCCCCCCC(=O)c1c(O)cc(O)cc1CC(=O)OCC [CYTOSPORONE B]
Activity [1]: Active
Activity [2]: inactive
Activity [3]: Active
fold change (FC) [4]: 5
